≈ marks a conversion by molar mass, not a printed value.
Assays:
[1] = Antioxidant activity assessed as superoxide radical scavenging activity after 20 mins by NBT reduction assay; assay type: functional
How it was run: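 Superoxide made by xanthine/xanthine oxidase and detected by NBT reduction. Xanthine oxidase (0.8 U/ml stock) added, then 37 °C for 20 min. Stopped with 1 M HCl and read at 560 nm. Blank lacks enzyme. IC50 from a calibration curve. Triplicate experiments, mean.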

[2] = test system: Radical scavenging activity; assay: Antioxidant activity assessed as DPPH radical scavenging activity after 30 mins by microplate reader assay; assay type: functional
How it was run: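 Mixed 1 min, then kept at room temperature ([…]) for 30 min. Absorbance read at 515 nm. Scavenging % corrected for a no-DPPH blank. IC50 taken from a calibration curve. Triplicate experiments, mean reported.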

[3] = target: T1, Prostaglandin G/H synthase 1 (Ovis aries, UniProt P05979); assay: Inhibition of ovine COX1 by colorimetric assay
T1 sequence (P05979 whole entry): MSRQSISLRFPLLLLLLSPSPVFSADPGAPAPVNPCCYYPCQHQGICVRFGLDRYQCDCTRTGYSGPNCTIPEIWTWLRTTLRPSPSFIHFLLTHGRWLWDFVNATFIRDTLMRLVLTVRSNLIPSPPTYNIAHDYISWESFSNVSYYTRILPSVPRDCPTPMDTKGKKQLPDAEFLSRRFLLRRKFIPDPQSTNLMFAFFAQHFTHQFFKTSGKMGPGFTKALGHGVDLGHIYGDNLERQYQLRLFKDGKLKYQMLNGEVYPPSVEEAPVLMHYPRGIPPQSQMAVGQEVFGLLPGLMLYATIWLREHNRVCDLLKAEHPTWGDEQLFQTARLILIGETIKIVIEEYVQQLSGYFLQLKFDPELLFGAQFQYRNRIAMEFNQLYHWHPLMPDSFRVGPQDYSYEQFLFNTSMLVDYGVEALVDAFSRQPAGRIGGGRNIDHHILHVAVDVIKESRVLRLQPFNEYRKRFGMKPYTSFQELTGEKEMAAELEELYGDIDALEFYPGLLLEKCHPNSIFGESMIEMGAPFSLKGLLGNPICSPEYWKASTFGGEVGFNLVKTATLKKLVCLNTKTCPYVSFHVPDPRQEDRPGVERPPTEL
How it was run: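 Ovine COX-1, colorimetric inhibitor screening kit. Enzyme preincubated 5 min at 25 °C with compound. Arachidonic acid (final 1.1 mM) and TMPD then added, 5 min at 25 °C. Inhibition % = [1−(A1−A2)/A0]×100, blank without TMPD. IC50 from calibration curve over several concentrations. Triplicate experiments, mean reported.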

Row | SMILES | IC50 [1] [µg/mL] | IC50 [2] [µg/mL] | IC50 [3] [µM]
1 | O=c1cc(-c2ccc(O)cc2)oc2cc(O)cc(O)c12 [APIGENIN] | > 100 | > 100 | > 370
2 | Oc1ccc(CC[C@@H](O)C[C@H](O)CCc2ccc(O)cc2)cc1 [(+)-HANNOKINOL] | > 100 | > 100 | > 316
3 | COc1cc(O)cc(CCc2cccc(O)c2)c1 [BATATASIN III] | > 100 | > 100 | > 409
4 | COc1cc(O)cc2c1Oc1ccccc1CC2 | > 100 | 40.6 (≈ 168 µM) | > 413
5 | Oc1cc(O)c2c(c1)OC(c1ccc(O)c(O)c1)C(O)C2 (stereo not given) [CATECHIN] | 13.7 (≈ 47.2 µM) | 13.5 (≈ 46.5 µM) | 
6 | COc1cc(O)c2c(c1)CCc1cc(O)ccc1-2 [LUSIANTHRIDIN] | 51.5 (≈ 213 µM) | 43 (≈ 177 µM) | > 413
7 | COc1cc(CCc2ccccc2O)cc(OC)c1O | 56.3 (≈ 205 µM) | 28.8 (≈ 105 µM) | > 365
8 | COc1cc(CC[C@@H](O)C[C@H](O)CCc2ccc(O)c(OC)c2)ccc1O | 48.7 (≈ 129 µM) | 12.3 (≈ 32.7 µM) | > 266
9 | O=C1O[C@H]([C@@H](O)CO)C(O)=C1O [ASCORBIC ACID] | 16.7 (≈ 94.8 µM) | 19.2 (≈ 109 µM) | 
10 | COc1c(O)cc(CCc2ccccc2)cc1O | > 100 | 37.5 (≈ 154 µM) | > 409
11 | COc1ccc(CCc2ccccc2O)cc1OC | > 100 | > 100 | > 387
12 | COc1cc(/C=C/C=C/C(=O)CCc2ccc(O)cc2)ccc1O | 38.8 (≈ 120 µM) | 40 (≈ 123 µM) | > 308
13 | O=C(/C=C/C=C/c1ccc(O)cc1)CCc1ccc(O)cc1 | 44.1 (≈ 150 µM) | > 100 | > 340
14 | COc1c(O)cccc1CCc1cc(O)cc(O)c1 | > 100 | 46.7 (≈ 179 µM) | > 384
15 | Oc1cc(O)c2c(c1)CCc1ccccc1O2 | > 100 | > 100 | > 438
16 | Oc1cc(O)cc(CCc2ccccc2O)c1 | > 100 | > 100 | > 434
17 | O=C(/C=C/C=C/c1ccc(O)cc1)/C=C/c1ccc(O)cc1 | > 100 | > 100 | 19.8
18 | COc1cc(O)cc(CCc2ccccc2O)c1 [BATATASIN IV] | > 100 | > 100 | > 409
19 | COc1cc(O)cc2c1-c1c(O)cccc1CC2 [HIRCINOL] | 62.4 (≈ 258 µM) | 63.8 (≈ 263 µM) | > 413
20 | COc1cc(CCc2cc(O)cc(O)c2)ccc1O [TRISTIN] | 51.6 (≈ 198 µM) | 35.2 (≈ 135 µM) | 
21 | COc1cc2c(ccc3cc(O)cc(OC)c32)cc1O | 39.6 (≈ 147 µM) | 31.4 (≈ 116 µM) | 11.1

Reference: ChEMBL document CHEMBL1153410, “Phenolic compounds with radical scavenging and cyclooxygenase-2 (COX-2) inhibitory activities from Dioscorea opposita” (Bioorg Med Chem, 2009)
